Reference: ChEMBL document CHEMBL4261620, “Design, synthesis, and biological evaluation of 4-chloro-2H-thiochromenes featuring nitrogen-containing side chains as potent antifungal agents” (Bioorg Med Chem Lett, 2018)
≈ marks a conversion by molar mass, not a printed value.

Legend:
Candida albicans [1] = experiment: Antifungal activity against Candida albicans cpcc 400616 after 2 to 7 days by broth microdilution method; type: functional
Outline: (§1)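 Broth microdilution in 96-well plates per NCCLS. Compounds and fluconazole reference dissolved in DMSO, serially diluted in growth medium, then inoculum suspension added, final concentrations 128 to 0.25 µg/mL (twofold series). Incubated at 32°C. MIC read visually after 2-7 d.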

Aspergillus fumigatus = experiment: Antifungal activity against Aspergillus fumigatus cgmcc 3.7795 after 2 to 7 days by broth microdilution method; type: functional; outline: as §1
Candida tropicalis = experiment: Antifungal activity against Candida tropicalis cgmcc 2.3739 after 2 to 7 days by broth microdilution method; type: functional; outline: as §1
Cryptococcus neoformans = experiment: Antifungal activity against Cryptococcus neoformans cgmcc 2.3161 after 2 to 7 days by broth microdilution method; type: functional; outline: as §1
Candida albicans [2] = experiment: Antifungal activity against fluconazole-sensitive Candida albicans ATCC SC5314 after 2 to 7 days by broth microdilution method; type: functional; outline: as §1
Candida albicans [3] = experiment: Antifungal activity against fluconazole-resistant Candida albicans 103 after 2 to 7 days by broth microdilution method; type: functional
Outline: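 Broth microdilution per NCCLS. Compounds dissolved in DMSO, serially diluted in growth medium, then inoculum suspension added to give final concentrations of 128 to 0.25 µg/mL (twofold steps). Plates incubated at 32°C. MIC read by visual observation after 2-7 d. Fluconazole served as reference drug.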

HepG2 = experiment: Cytotoxicity against human HepG2 cells by MTT assay; type: cell-based
H9c2 = experiment: Cytotoxicity against rat H9c2 cells by MTT assay; type: cell-based
A549 = experiment: Cytotoxicity against human A549 cells by MTT assay; type: cell-based
HT-29 = experiment: Cytotoxicity against human HT-29 cells by MTT assay; type: cell-based

SMILES | MIC (Candida albicans [1]) [µg/mL] | MIC (Aspergillus fumigatus) [µg/mL] | MIC (Candida tropicalis) [µg/mL] | MIC (Cryptococcus neoformans) [µg/mL] | MIC (Candida albicans [2]) [µg/mL] | MIC (Candida albicans [3]) [µg/mL] | IC50 (HepG2) [µg/mL] | IC50 (H9c2) [µg/mL] | IC50 (A549) [µg/mL] | IC50 (HT-29) [µg/mL]
ClC1=C(CN2CCCCC2)CSc2ccc(Br)cc21 | 32 (≈ 89.2 µM) | > 128 | 128 (≈ 357 µM) | 4 (≈ 11.2 µM) | 8 (≈ 22.3 µM) | 64 (≈ 178 µM) |  |  |  | 
Cc1ccc2c(c1)C(=O)CCS2 | 16 (≈ 89.8 µM) | > 128 | 4 (≈ 22.4 µM) | 32 (≈ 180 µM) | 8 (≈ 44.9 µM) | 64 (≈ 359 µM) |  |  |  | 
O=CC1=C(Cl)c2cc(F)ccc2SC1 | 64 (≈ 280 µM) | > 128 | 16 (≈ 70 µM) | 32 (≈ 140 µM) | 64 (≈ 280 µM) | 64 (≈ 280 µM) |  |  |  | 
Fc1ccc2c(c1)C(Cl)=C(CN1CCCC1)CS2 | 8 (≈ 28.2 µM) | > 128 | 16 (≈ 56.4 µM) | 4 (≈ 14.1 µM) | 8 (≈ 28.2 µM) | 64 (≈ 226 µM) |  |  |  | 
Cc1ccc2c(c1)C(Cl)=C(C=O)CS2 | 32 (≈ 142 µM) | > 128 | 64 (≈ 285 µM) | 64 (≈ 285 µM) | 16 (≈ 71.2 µM) | 64 (≈ 285 µM) |  |  |  | 
Fc1ccc2c(c1)C(Cl)=C(Cn1ccnc1)CS2 | 16 (≈ 57 µM) | > 128 | 8 (≈ 28.5 µM) | 32 (≈ 114 µM) | 4 (≈ 14.2 µM) | 64 (≈ 228 µM) |  |  |  | 
CC(C)NCC1=C(Cl)c2cc(Br)ccc2SC1 | 8 (≈ 24 µM) | > 128 | > 128 | 4 (≈ 12 µM) | 4 (≈ 12 µM) | 16 (≈ 48.1 µM) |  |  |  | 
CCN(CC)CC1=C(Cl)c2cc(C)ccc2SC1 | 32 (≈ 114 µM) | > 128 | 64 (≈ 227 µM) | 8 (≈ 28.4 µM) | 32 (≈ 114 µM) | 64 (≈ 227 µM) |  |  |  | 
CC(C)N(CC1=C(Cl)c2cc(Cl)ccc2SC1)C(C)C | 4 (≈ 12.1 µM) | > 128 | 64 (≈ 194 µM) | 64 (≈ 194 µM) | 4 (≈ 12.1 µM) | 64 (≈ 194 µM) |  |  |  | 
ClC1=C(CN2CCCC2)CSc2ccc(Cl)cc21 | 32 (≈ 107 µM) | > 128 | 4 (≈ 13.3 µM) | 4 (≈ 13.3 µM) | 1 (≈ 3.33 µM) | > 128 |  |  |  | 
CCN(CC)CC1=C(Cl)c2cc(F)ccc2SC1 | 8 (≈ 28 µM) | > 128 | 2 (≈ 7 µM) | 2 (≈ 7 µM) | 8 (≈ 28 µM) | 64 (≈ 224 µM) |  |  |  | 
Cc1ccc2c(c1)C(Cl)=C(CN1CCCCC1)CS2 | 32 (≈ 109 µM) | > 128 | 64 (≈ 218 µM) | 16 (≈ 54.4 µM) | 16 (≈ 54.4 µM) | 128 (≈ 436 µM) |  |  |  | 
CC(C)NCC1=C(Cl)c2cc(F)ccc2SC1 | 8 (≈ 29.4 µM) | 64 (≈ 235 µM) | 2 (≈ 7.36 µM) | 4 (≈ 14.7 µM) | 2 (≈ 7.36 µM) | 64 (≈ 235 µM) |  |  |  | 
ClC1=C(Cn2ccnc2)CSc2ccc(Br)cc21 | 64 (≈ 187 µM) | > 128 | > 128 | 8 (≈ 23.4 µM) | 16 (≈ 46.8 µM) | > 128 |  |  |  | 
ClC1=C(Cn2cncn2)CSc2ccc(Cl)cc21 | 16 (≈ 53.7 µM) | > 128 | 32 (≈ 107 µM) | 4 (≈ 13.4 µM) | 8 (≈ 26.8 µM) | 32 (≈ 107 µM) |  |  |  | 
CN1CCN(CC2=C(Cl)c3cc(Cl)ccc3SC2)CC1 | 32 (≈ 97.2 µM) | > 128 | 64 (≈ 194 µM) | 4 (≈ 12.1 µM) | 16 (≈ 48.6 µM) | 64 (≈ 194 µM) |  |  |  | 
O=C1CCSc2ccc(Br)cc21 | 32 (≈ 132 µM) | > 128 | 16 (≈ 65.8 µM) | 64 (≈ 263 µM) | 8 (≈ 32.9 µM) | 64 (≈ 263 µM) |  |  |  | 
OC(Cn1cncn1)(Cn1cncn1)c1ccc(F)cc1F [FLUCONAZOLE] | 4 (≈ 13.1 µM) | > 128 | 2 (≈ 6.53 µM) | 1 (≈ 3.27 µM) | 1 (≈ 3.27 µM) | 32 (≈ 104 µM) | > 100 | > 100 | > 100 | > 100
